≈ marks a conversion by molar mass, not a printed value.
Legend:
[1] = target: DNA gyrase (Escherichia coli, UniProt P0AES4+P0AES6); assay: Inhibition of Escherichia coli DNA gyrase using relaxed pNO1 plasmid DNA as substrate incubated for 30 mins by fluorescence assay; type: protein-complex assay
[2] = tested on: Escherichia coli; assay: Antibacterial activity against outer membrane impaired Escherichia coli JD17464 harboring lpxC mutant assessed as minimum inhibitory concentration required for >=90% inhibition of bacterial growth measured after 24 hrs by broth microdilution method; type: functional
[3] = tested on: Staphylococcus aureus; assay: Antibacterial activity against Staphylococcus aureus ATCC 29213 assessed as minimum inhibitory concentration required for >=90% inhibition of bacterial growth measured after 24 hrs by broth microdilution method; type: functional
Summary of the method: (§1)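 Strains were grown from cation-adjusted Mueller-Hinton agar slants into cation-adjusted MH broth at 37°C for 16-20 h at 100 rpm. Broth microdilution followed CLSI guidelines, with a final inoculum of 5×10^5 CFU/mL mixed 1:1 with compound in MH broth and incubated for 24 h at 37°C. Growth was read as A620 and expressed as percentage inhibition relative to untreated controls. Each plate included a ciprofloxacin positive control.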

[4] = target: Topoisomerase IV (Staphylococcus aureus) (UniProt P0C1U9+P0C1S7); assay: Inhibition of Staphylococcus aureus DNA topoisomerase 4 assessed as enzyme residual activity at 10 uM using supercoiled pNO1 plasmid DNA as substrate incubated for 30 mins by fluorescence assay relative to control; type: protein-complex assay
[5] = tested on: Enterococcus faecalis; assay: Antibacterial activity against Enterococcus faecalis ATCC 29212 assessed as minimum inhibitory concentration required for >=90% inhibition of bacterial growth after 24 hrs by broth microdilution method; type: functional; summary of the method: as §1
[6] = tested on: Escherichia coli; assay: Antibacterial activity against efflux pump defective Escherichia coli JW5503 harbouring tolC mutant assessed as minimum inhibitory concentration required for >=90% inhibition of bacterial growth measured after 24 hrs by broth microdilution method; type: functional
[7] = target: DNA gyrase (Staphylococcus aureus, UniProt P0A0K8+P20831); assay: Inhibition of Staphylococcus aureus DNA gyrase using relaxed pNO1 plasmid DNA as substrate incubated for 30 mins by fluorescence assay; type: protein-complex assay
DNA gyrase (Staphylococcus aureus, UniProt P0A0K8+P20831), sequence (P0A0K8 whole entry): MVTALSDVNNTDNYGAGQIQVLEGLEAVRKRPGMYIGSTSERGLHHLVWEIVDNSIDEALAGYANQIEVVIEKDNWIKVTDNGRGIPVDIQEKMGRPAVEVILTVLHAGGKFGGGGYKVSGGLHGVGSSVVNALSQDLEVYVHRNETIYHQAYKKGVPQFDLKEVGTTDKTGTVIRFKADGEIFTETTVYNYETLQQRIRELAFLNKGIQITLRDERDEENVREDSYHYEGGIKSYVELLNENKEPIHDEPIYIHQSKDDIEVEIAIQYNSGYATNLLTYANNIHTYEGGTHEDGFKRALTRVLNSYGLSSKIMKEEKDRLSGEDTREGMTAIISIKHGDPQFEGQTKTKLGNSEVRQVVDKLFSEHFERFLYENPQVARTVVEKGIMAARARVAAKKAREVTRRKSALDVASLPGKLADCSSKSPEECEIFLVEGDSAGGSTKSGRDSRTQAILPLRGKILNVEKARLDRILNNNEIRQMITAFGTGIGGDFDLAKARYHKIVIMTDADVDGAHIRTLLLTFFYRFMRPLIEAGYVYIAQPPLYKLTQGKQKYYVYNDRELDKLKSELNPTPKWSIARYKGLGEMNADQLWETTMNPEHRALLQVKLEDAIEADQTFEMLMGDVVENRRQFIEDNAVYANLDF
DNA gyrase (Staphylococcus aureus, UniProt P0A0K8+P20831), sequence (P20831 whole entry): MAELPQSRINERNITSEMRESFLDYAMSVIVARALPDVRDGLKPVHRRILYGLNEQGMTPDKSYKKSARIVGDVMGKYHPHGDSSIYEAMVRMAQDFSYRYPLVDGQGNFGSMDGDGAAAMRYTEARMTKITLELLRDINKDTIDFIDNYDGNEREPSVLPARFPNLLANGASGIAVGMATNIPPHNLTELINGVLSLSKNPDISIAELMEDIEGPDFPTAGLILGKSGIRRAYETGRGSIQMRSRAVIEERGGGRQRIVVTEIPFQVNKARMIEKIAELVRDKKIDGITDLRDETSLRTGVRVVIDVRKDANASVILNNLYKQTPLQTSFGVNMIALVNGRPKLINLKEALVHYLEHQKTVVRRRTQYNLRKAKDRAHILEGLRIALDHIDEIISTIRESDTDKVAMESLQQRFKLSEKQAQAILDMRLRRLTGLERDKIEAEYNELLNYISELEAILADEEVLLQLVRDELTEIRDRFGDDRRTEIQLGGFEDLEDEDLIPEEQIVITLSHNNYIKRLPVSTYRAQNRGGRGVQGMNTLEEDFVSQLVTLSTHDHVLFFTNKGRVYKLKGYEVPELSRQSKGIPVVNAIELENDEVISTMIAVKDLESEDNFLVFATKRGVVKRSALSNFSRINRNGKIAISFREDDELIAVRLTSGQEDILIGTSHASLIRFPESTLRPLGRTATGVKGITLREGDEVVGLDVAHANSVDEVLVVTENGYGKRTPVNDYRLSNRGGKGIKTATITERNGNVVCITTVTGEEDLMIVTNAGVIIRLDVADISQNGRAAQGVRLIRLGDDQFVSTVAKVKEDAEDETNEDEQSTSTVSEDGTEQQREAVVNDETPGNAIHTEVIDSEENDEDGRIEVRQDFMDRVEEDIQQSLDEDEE

[8] = tested on: Escherichia coli; assay: Antibacterial activity against Escherichia coli ATCC 25922 assessed as minimum inhibitory concentration required for >=90% inhibition of bacterial growth measured after 24 hrs by broth microdilution method; type: functional
Summary of the method: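 Cation-adjusted Mueller Hinton broth culture grown 16-20 h at 37°C with 100 rpm shaking. CLSI broth microdilution at a final inoculum of 5×10^5 CFU/mL, 8 concentrations from […], incubated 24 h at 37°C. A620 read and growth inhibition expressed as % of untreated controls. Ciprofloxacin positive control on every plate; n = 3.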

[9] = tested on: Pseudomonas aeruginosa; assay: Antibacterial activity against Pseudomonas aeruginosa ATCC 27853 assessed as minimum inhibitory concentration required for >=90% inhibition of bacterial growth measured after 24 hrs by broth microdilution method; type: functional; summary of the method: as §1
[10] = tested on: Escherichia coli; assay: Inhibition of Escherichia coli DNA topoisomerase 4 assessed as enzyme residual activity at 10 uM using supercoiled pNO1 plasmid DNA as substrate incubated for 30 mins by fluorescence assay relative to control
[11] = Inhibition of Escherichia coli DNA topoisomerase 4 using supercoiled pNO1 plasmid DNA as substrate incubated for 30 mins by fluorescence assay
[12] = target: Topoisomerase IV (Staphylococcus aureus, UniProt P0C1S7+P0C1U9); assay: Inhibition of Staphylococcus aureus DNA topoisomerase 4 using supercoiled pNO1 plasmid DNA as substrate incubated for 30 mins by fluorescence assay; type: protein-complex assay
Topoisomerase IV, sequence (P0C1U9 whole entry): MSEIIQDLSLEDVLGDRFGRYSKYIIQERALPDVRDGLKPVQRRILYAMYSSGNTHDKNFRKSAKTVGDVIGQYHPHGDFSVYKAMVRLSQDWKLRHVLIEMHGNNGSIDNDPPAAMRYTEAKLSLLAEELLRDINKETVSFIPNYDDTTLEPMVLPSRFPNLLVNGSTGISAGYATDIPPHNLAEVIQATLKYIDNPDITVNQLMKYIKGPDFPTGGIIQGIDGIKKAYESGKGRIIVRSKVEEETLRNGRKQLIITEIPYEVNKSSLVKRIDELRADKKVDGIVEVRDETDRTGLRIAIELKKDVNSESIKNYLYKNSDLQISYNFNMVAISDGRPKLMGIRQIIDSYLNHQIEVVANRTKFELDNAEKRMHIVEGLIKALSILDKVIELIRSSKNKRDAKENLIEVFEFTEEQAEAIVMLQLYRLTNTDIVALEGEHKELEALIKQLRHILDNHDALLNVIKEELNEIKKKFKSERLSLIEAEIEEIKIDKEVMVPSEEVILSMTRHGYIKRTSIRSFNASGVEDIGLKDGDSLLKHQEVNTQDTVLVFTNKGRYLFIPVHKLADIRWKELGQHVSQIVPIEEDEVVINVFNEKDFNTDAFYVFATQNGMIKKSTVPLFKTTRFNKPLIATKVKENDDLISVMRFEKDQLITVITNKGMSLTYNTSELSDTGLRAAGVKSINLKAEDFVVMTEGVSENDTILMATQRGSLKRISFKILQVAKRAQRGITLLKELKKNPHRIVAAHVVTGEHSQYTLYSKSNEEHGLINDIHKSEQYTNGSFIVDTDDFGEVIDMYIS
Topoisomerase IV, sequence (P0C1S7 whole entry): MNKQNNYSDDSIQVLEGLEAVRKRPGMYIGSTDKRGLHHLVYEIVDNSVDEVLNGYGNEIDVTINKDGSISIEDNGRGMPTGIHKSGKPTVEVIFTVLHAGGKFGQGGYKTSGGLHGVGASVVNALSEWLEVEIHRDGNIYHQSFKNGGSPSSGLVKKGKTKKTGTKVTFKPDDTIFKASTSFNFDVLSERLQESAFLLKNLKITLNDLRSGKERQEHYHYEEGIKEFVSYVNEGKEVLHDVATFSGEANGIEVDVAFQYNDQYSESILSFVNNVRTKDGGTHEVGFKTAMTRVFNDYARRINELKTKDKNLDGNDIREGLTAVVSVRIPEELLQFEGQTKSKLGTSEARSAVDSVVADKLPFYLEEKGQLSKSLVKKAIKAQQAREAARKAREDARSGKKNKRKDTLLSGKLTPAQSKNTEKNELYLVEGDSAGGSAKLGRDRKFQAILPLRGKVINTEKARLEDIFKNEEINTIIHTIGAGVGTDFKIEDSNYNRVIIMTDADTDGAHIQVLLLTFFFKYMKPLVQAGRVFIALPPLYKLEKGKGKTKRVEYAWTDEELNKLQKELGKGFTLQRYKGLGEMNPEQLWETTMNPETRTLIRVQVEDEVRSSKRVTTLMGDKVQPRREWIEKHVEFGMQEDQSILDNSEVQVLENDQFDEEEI

[13] = target: DNA gyrase (Staphylococcus aureus) (UniProt P0A0K8+P20831); assay: Inhibition of Staphylococcus aureus DNA gyrase assessed as enzyme residual activity at 10 uM using relaxed pNO1 plasmid DNA as substrate incubated for 30 mins by fluorescence assay relative to control; type: protein-complex assay
DNA gyrase (Staphylococcus aureus), sequence (P0A0K8 2-644 limits assumed): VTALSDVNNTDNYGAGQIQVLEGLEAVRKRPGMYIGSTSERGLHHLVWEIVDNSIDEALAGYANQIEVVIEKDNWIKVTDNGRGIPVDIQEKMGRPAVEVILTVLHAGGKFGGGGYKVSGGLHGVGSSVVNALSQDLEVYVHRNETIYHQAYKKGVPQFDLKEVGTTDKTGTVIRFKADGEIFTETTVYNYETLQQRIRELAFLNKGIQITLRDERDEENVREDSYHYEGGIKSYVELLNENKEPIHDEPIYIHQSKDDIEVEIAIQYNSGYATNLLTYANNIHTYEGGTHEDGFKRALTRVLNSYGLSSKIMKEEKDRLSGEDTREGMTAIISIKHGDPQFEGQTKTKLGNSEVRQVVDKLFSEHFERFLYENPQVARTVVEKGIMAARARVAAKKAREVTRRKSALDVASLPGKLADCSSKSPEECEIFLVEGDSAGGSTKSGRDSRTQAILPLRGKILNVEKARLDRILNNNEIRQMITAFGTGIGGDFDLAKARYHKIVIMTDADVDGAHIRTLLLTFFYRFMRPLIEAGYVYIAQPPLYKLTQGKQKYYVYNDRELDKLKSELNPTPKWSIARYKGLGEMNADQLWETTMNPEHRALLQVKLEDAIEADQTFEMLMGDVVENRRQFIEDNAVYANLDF
DNA gyrase (Staphylococcus aureus), sequence (P20831 whole entry partner): as the sequence (P20831 whole entry) above

| SMILES | IC50 [1] [nM] | MIC [2] [µM] | MIC [3] [µM] | Activity [4] [%] | MIC [5] [µM] | MIC [6] [µM] | IC50 [7] [nM] | MIC [8] [µM] | MIC [9] [µM] | Activity [10] [%] | IC50 [11] [nM] | IC50 [12] [nM] | Activity [13] [%] |
| --- | --- | --- | --- | --- | --- | --- | --- | --- | --- | --- | --- | --- | --- |
| Cc1[nH]c(C(=O)Nc2nc3ccc(NC(=O)CNC(=O)OC(C)(C)C)cc3s2)c(Cl)c1Cl | 29 | > 50 | > 50 | 100 | 3.13 (≈ 1.56 µg/mL) | 0.78 (≈ 0.389 µg/mL) | 260 | > 50 | > 50 | 60 | – | – | – |
| Cc1[nH]c(C(=O)Nc2ccc3nc(NC(=O)C(=O)O)sc3c2)c(Cl)c1Cl | 29 | > 50 | > 50 | – | > 50 | – | 250 | – | > 50 | – | 6400 | 910 | – |
| O=C(O)C(=O)Nc1ccc2nc(NC(=O)c3cc(Br)c(Br)[nH]3)sc2c1 | – | – | – | – | – | – | – | – | – | – | – | 10000 | – |
| CC(=O)Nc1ccc2nc(NC(=O)c3[nH]c(C)c(Cl)c3Cl)sc2c1 | 9.5 | > 50 | > 50 | – | 3.13 (≈ 1.2 µg/mL) | 0.78 (≈ 0.299 µg/mL) | 400 | > 50 | > 50 | – | 4600 | 1600 | – |
| Cc1[nH]c(C(=O)Nc2nc3ccc(NC(=O)c4ccncc4)cc3s2)c(Cl)c1Cl | 2500 | > 50 | > 50 | 100 | > 50 | > 50 | – | > 50 | > 50 | 100 | – | – | 100 |
| CCOC(=O)C(=O)Nc1nc2ccc(NC(=O)c3[nH]c(C)c(Cl)c3Cl)cc2s1 | 290 | > 50 | > 50 | 100 | > 50 | > 50 | – | > 50 | > 50 | 100 | – | – | 69 |
| Cc1[nH]c(C(=O)Nc2nc3ccc(NC(N)=O)cc3s2)c(Cl)c1Cl | 26 | > 50 | > 50 | – | > 50 | 1.56 (≈ 0.599 µg/mL) | 1300 | > 50 | > 50 | – | 5200 | 5800 | – |
| CCOC(=O)C(=O)Nc1ccc2nc(NC(=O)c3[nH]c(C)c(Cl)c3Cl)sc2c1 | 48 | > 50 | > 50 | 100 | > 50 | 50 (≈ 22.1 µg/mL) | – | > 50 | > 50 | 100 | – | – | 100 |
| CCOC(=O)C(=O)Nc1ccc2nc(NC(=O)c3cc(Br)c(Br)[nH]3)[nH]c2c1 | 4000 | > 50 | > 50 | 100 | > 50 | > 50 | – | > 50 | > 50 | 100 | – | – | 100 |
| O=C(O)c1cn(C2CC2)c2cc(N3CCNCC3)c(F)cc2c1=O [CIPROFLOXACIN] | – | – | – | – | – | – | – | 0.05 (≈ 0.0166 µg/mL) | – | – | – | – | – |
| Cc1[nH]c(C(=O)Nc2nc3ccc(N)cc3s2)c(Cl)c1Cl | 16000 | – | – | 100 | – | – | – | – | – | 100 | – | – | 60 |
| Cc1[nH]c(C(=O)Nc2nc3ccc(NC(=O)CCNC(=O)OC(C)(C)C)cc3s2)c(Cl)c1Cl | 110 | > 50 | > 50 | 100 | > 50 | > 50 | 780 | > 50 | > 50 | 100 | – | – | – |
| O=C(O)C(=O)Nc1ccc2nc(NC(=O)c3cc(Br)c(Br)[nH]3)[nH]c2c1 | 600 | > 50 | > 50 | – | > 50 | – | 80000 | – | > 50 | – | 12000 | 31000 | – |
| COC(=O)CC(=O)Nc1nc2ccc(NC(=O)c3[nH]c(C)c(Cl)c3Cl)cc2s1 | 200 | > 50 | > 50 | 48 | > 50 | 1.56 (≈ 0.688 µg/mL) | – | > 50 | > 50 | 100 | – | – | 59 |
| Cc1[nH]c(C(=O)Nc2nc3ccc(NC(=O)CN)cc3s2)c(Cl)c1Cl | 280 | > 50 | 25 (≈ 9.96 µg/mL) | 100 | 6.25 (≈ 2.49 µg/mL) | 3.13 (≈ 1.25 µg/mL) | 380 | > 50 | > 50 | 100 | – | – | – |
| O=C(O)CC(=O)Nc1ccc2nc(NC(=O)c3cc(Br)c(Br)[nH]3)[nH]c2c1 | 1500 | > 50 | > 50 | 100 | > 50 | > 50 | – | > 50 | > 50 | 100 | – | – | 100 |
| CC(=O)Nc1nc2ccc(NC(=O)c3[nH]c(C)c(Cl)c3Cl)cc2s1 | 66 | > 50 | > 50 | 100 | > 50 | > 50 | 35400 | > 50 | > 50 | 100 | – | – | – |
| Cc1[nH]c(C(=O)Nc2nc3ccc(NC(=O)C(=O)O)cc3s2)c(Cl)c1Cl | – | > 50 | > 50 | – | > 50 | – | – | – | > 50 | – | 75 | 290 | – |
| COC(=O)CC(=O)Nc1ccc2nc(NC(=O)c3cc(Br)c(Br)[nH]3)[nH]c2c1 | 7000 | > 50 | > 50 | 100 | > 50 | > 50 | – | > 50 | > 50 | 100 | – | – | 100 |
| Cc1[nH]c(C(=O)Nc2nc3ccc(NC(=O)CCN)cc3s2)c(Cl)c1Cl | 110 | > 50 | > 50 | – | 12.5 (≈ 5.15 µg/mL) | 12.5 (≈ 5.15 µg/mL) | 1500 | > 50 | > 50 | – | 10000 | 290 | – |
